Data as given in ChEMBL document CHEMBL3603824, “Evaluation of spiropiperidine hydantoins as a novel class of antimalarial agents” (Bioorg Med Chem, 2015).
Active and inactive are the calls of the source. No cut-off for these calls is given here.

Key:
[1] = test system: Plasmodium falciparum; assay: Antimalarial activity against chloroquine-sensitive Plasmodium falciparum 3D7 infected in human erythrocytes assessed as inhibition of parasite growth after 72 hrs by SYBR Green I method; type: functional, organism-based; conditions: 3D7, 72 h
How it was run: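 P. falciparum 3D7 grown in human erythrocytes (2% hematocrit) in RPMI1640 with Hepes, hypoxanthine, glucose, bicarbonate and Albumax I under 5% CO2/5% O2/90% N2. 10 mM DMSO stocks, 3-fold serial dilutions. Quadruplicate wells at 0.5% parasitemia, 0.1% DMSO final, 72 h at 37 °C. SYBR Green I lysis buffer added, 1 h dark, fluorescence 497/520. IC50 by four-parameter logistic fit.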

[2] = test system: HepG2; assay: Cytotoxicity against human HepG2 cells assessed as inhibition of cell viability after 72 hrs by PrestoBlue Cell Viability Reagent based assay; conditions: HepG2, 72 h
How it was run: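 HepG2 kept in DMEM with 10% FBS and L-glutamine on poly-D-lysine at 37 °C, 5% CO2. Seeded 10,000 cells/well, allowed to adhere at least 4 h, then exposed to compound for 72 h. PrestoBlue added for 30 min at 37 °C, fluorescence Ex 560/Em 590 nm. IC50 by nonlinear regression.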

[3] = Selectivity index, ratio of IC50 for human HepG2 cells to IC50 for chloroquine-sensitive Plasmodium falciparum 3D7 infected in human erythrocytes; type: toxicity, cell-based; conditions: read-out: Ratio IC50
[4] = biological target: Beta-secretase 1 (Homo sapiens) (UniProt P56817); assay: Inhibition of human recombinant BACE1 using Mca-SEVNLDAEFRK(Dnp)RR-NH2 as substrate up to 10 uM by FRET assay
Beta-secretase 1 (Homo sapiens), sequence (P56817 whole entry): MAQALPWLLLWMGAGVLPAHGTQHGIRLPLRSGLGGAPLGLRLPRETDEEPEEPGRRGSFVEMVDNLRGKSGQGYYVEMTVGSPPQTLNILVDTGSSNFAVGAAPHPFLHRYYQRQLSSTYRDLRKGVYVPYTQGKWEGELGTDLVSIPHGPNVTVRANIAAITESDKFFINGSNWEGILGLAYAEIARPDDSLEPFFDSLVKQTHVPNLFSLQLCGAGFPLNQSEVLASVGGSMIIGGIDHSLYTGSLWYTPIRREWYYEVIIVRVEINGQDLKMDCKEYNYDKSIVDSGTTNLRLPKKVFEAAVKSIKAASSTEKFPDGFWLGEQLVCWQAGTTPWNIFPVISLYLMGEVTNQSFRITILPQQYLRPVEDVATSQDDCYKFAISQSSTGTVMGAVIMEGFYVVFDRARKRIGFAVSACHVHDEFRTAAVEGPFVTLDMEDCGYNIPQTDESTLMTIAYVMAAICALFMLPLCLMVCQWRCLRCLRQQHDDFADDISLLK
How it was run: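 Recombinant human BACE1 at 20 ng/µl, activated 15 min at RT in 100 mM sodium acetate pH 4.0. FRET substrate added at 20 uM final. Run 60 min at RT, time-resolved fluorescence Ex/Em 360/460 nm. IC50 by nonlinear regression.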

[5] = biological target: Cathepsin D (Homo sapiens) (UniProt P07339); assay: Inhibition of human recombinant cathepsin D using Mca-PLGL-Dpa-AR-NH2 as substrate up to 10 uM by FRET assay
Cathepsin D (Homo sapiens), sequence (P07339 65-162 limits assumed): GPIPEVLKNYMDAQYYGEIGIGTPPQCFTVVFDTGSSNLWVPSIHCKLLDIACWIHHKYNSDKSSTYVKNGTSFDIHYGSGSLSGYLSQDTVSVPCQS
Cathepsin D (Homo sapiens), sequence (P07339 169-412 limits assumed): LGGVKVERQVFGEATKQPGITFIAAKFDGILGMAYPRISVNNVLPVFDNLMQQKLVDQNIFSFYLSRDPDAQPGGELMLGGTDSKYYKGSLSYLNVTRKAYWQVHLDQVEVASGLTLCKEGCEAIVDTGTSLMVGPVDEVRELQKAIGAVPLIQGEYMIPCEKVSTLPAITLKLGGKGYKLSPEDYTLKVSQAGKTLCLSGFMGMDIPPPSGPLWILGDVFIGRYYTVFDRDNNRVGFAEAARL
How it was run: (§1)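 Recombinant human cathepsin D at 20 ng/µl and cathepsin E at 1 ng/µl, each activated 30 min at RT in 0.1 M NaOAc, 0.2 M NaCl, pH 3.5. FRET substrate added at 20 uM final. Run 60 min at RT, time-resolved fluorescence Ex/Em 360/460 nm. IC50 by nonlinear regression.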

[6] = biological target: T1, Cathepsin E (Homo sapiens) (UniProt P14091); assay: Inhibition of human recombinant cathepsin E using Mca-PLGL-Dpa-AR-NH2 as substrate up to 10 uM by FRET assay; how it was run: as §1
T1 sequence (whole entry): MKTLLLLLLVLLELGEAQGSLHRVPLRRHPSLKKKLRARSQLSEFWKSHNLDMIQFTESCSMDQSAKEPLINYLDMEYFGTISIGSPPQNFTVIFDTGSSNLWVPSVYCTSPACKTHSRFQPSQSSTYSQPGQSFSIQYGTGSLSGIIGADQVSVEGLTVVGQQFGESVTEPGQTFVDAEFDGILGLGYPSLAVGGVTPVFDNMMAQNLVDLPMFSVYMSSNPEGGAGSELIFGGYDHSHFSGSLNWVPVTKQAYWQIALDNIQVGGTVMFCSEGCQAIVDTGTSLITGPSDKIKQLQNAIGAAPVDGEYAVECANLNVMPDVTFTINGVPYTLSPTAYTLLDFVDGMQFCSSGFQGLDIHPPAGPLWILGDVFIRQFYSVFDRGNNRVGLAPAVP

[7] = test system: Plasmodium; assay: Inhibition of Plasmodium plamepsin 2 using EDANS-CO-CH2-CH2-CO-ALERMFLSFP-Dap(DABCYL)OH as substrate up to 10 uM after 60 mins by fluorescence assay
How it was run: (§2)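 Recombinant PM-2 or PM-4, purified and activated at 0.3 mg/ml in pH 4.5 citrate, 0.1% Tween-20, 50 mM DTT for 40 min at RT. Then diluted in 50 mM sodium acetate pH 4.7, 0.01% Tween-20. Serially diluted compounds added, followed by peptide substrate at 20 μM final. Run 60 min at RT, fluorescence Ex/Em 360/535 nm. IC50 derived from the curve.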

[8] = test system: Plasmodium; assay: Inhibition of Plasmodium plamepsin 4 using EDANS-CO-CH2-CH2-CO-ALERMFLSFP-Dap(DABCYL)OH as substrate up to 10 uM after 60 mins by fluorescence assay; how it was run: as §2
[9] = test system: Plasmodium falciparum; assay: Antimalarial activity against multidrug-resistant Plasmodium falciparum Dd2 infected in human erythrocytes assessed as inhibition of parasite growth after 72 hrs by SYBR Green I method; type: functional, organism-based; conditions: Dd2, 72 h
How it was run: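 SYBR Green I growth assay in human erythrocytes. DMSO stocks (10 mM), 3-fold serial dilutions, then diluted 500-fold into medium and added in quadruplicate. Final conditions: 2% hematocrit, 0.5% parasitemia, 0.1% DMSO. Incubated 72 h at 37 °C. Lysis buffer with SYBR Green I added, 1 h at room temperature in the dark. Fluorescence read at 497/520 nm. IC50 from four-parameter logistic nonlinear regression.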

[10] = test system: Liver; assay: Half-life in mouse liver microsomes at 1 uM by LC-MS/MS analysis; type: ADME
How it was run: (§3)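 Compound at 1 μM with liver microsomes (mouse, rat or human), 1.2 mM NADPH, 3.3 mM MgCl2, 100 mM potassium phosphate pH 7.4, at 37 °C. Aliquots taken at 0, 5, 10, 20 and 30 min and quenched in ice-cold acetonitrile with internal standard. Centrifuged supernatant run by LC-MS/MS. Half-life from analyte/internal standard peak-area ratios.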

[11] = test system: Liver microsome; assay: Half-life in rat liver microsomes at 1 uM by LC-MS/MS analysis; type: ADME; how it was run: as §3
[12] = test system: Liver microsome; assay: Half-life in human liver microsomes at 1 uM by LC-MS/MS analysis; type: ADME; how it was run: as §3
[13] = Half-life in Sprague-Dawley rat at 1 mg/kg, iv and 5 mg/kg, po by LC-MS analysis; type: ADME, organism-based; conditions: in vivo
[14] = test system: Rattus norvegicus; assay: Volume of distribution in Sprague-Dawley rat at 1 mg/kg, iv and 5 mg/kg, po by LC-MS analysis; type: ADME, organism-based; conditions: in vivo
[15] = test system: Rattus norvegicus; assay: Oral bioavailability in Sprague-Dawley rat at 5 mg/kg by LC-MS analysis; type: ADME, organism-based; conditions: in vivo

| SMILES | IC50 [1] [nM] | further results |
| --- | --- | --- |
| CCN1C(=O)N(CCC(C)C)C2(CCN(CCCO)CC2)C1=O | > 10000 |  |
| CC(C)CCN1C(=O)N(CCCc2ccncc2)C(=O)C12CCN(Cc1cc(Cl)ccc1O)CC2 | 610 |  |
| CCN1C(=O)N(Cc2ccc(OC)cc2)C2(CCN(Cc3cc(Cl)ccc3O)CC2)C1=O | 560 |  |
| CCN1C(=O)N(CCC(C)C)C2(CCN(Cc3cccc4cc[nH]c34)CC2)C1=O | 3400 |  |
| CCN1C(=O)N(CCC(C)C)C2(CCN(Cc3c(O)ccc(Cl)c3Cl)CC2)C1=O | 280 |  |
| CCN1C(=O)N(CCC(C)C)C2(CCN(Cc3cc(O)cc(Cl)c3)CC2)C1=O | 760 |  |
| CCN1C(=O)NC2(CCN(Cc3cc(Cl)ccc3O)CC2)C1=O | > 10000 |  |
| CCN1C(=O)N(CCC(C)C)C2(CCN(Cc3cccc(Cl)c3)CC2)C1=O | 14000 |  |
| CCN1C(=O)N(Cc2ccc(C(F)(F)F)cc2)C2(CCN(Cc3cc(Cl)ccc3O)CC2)C1=O | 230 |  |
| CCN1C(=O)N(c2ccccc2)C2(CCN(Cc3cc(Cl)ccc3O)CC2)C1=O | 3600 |  |
| CCN1C(=O)N(CCC(C)C)C2(CCN(Cc3cc(Br)ccc3O)CC2)C1=O | 210 |  |
| CCN1C(=O)N(CCC(C)C)C2(CCN(Cc3ccc(Cl)cc3O)CC2)C1=O | 2100 | IC50 [2]: > 50 µM |
| CC(C)CCN1C(=O)N(C(C)C)C(=O)C12CCN(Cc1cc(Cl)ccc1O)CC2 | 110 |  |
| CCN1C(=O)N(CCC(C)C)C2(CCN(Cc3ccc(O)c(Cl)c3)CC2)C1=O | 2600 |  |
| CCN1C(=O)N(CCC(C)C)C2(CCN(Cc3cccnc3N)CC2)C1=O | > 10000 |  |
| CCN1C(=O)N(CCC(C)C)C2(CCN(Cc3cccc4cccnc34)CC2)C1=O | > 10000 |  |
| CCN1C(=O)N(CCC(C)C)C2(CCN(Cc3cccc(OC)c3)CC2)C1=O | 16000 |  |
| CCN1C(=O)N(CCC(C)C)C2(CCN(Cc3cc(OC)ccc3O)CC2)C1=O | 560 |  |
| CCN1C(=O)N(CCC(C)C)C2(CCN(C(=O)c3ccccn3)CC2)C1=O | > 10000 |  |
| CC(C)CCN1C(=O)N(Cc2cccnc2)C(=O)C12CCN(Cc1cc(Cl)ccc1O)CC2 | 840 |  |
| CCN1C(=O)N(CCC(C)C)C2(CCN(Cc3cc(-c4ccccc4)ccc3O)CC2)C1=O | 290 | IC50 [2]: > 50 µM |

| SMILES | IC50 [1] [nM] | further results |
| --- | --- | --- |
| CC(C)CCN1C(=O)NC(=O)C12CCN(Cc1cc(Cl)ccc1O)CC2 | > 10000 |  |
| CCN1C(=O)N(CCC(C)C)C2(CCNCC2)C1=O | > 10000 |  |
| CCN1C(=O)N(CCC(C)C)C2(CCN(C(=O)c3cc(Cl)ccc3O)CC2)C1=O | > 10000 |  |
| CCN1C(=O)N(CCC(C)C)C2(CCN(Cc3ccc(OC)cc3O)CC2)C1=O | 940 |  |
| CCN1C(=O)N(Cc2ccccc2)C2(CCN(Cc3cc(Cl)ccc3O)CC2)C1=O | 560 |  |
| CCN1C(=O)N(CCC(C)C)C2(CCN(Cc3cccc(OC)c3O)CC2)C1=O | 6000 |  |
| CCN1C(=O)N(CCC(C)C)C2(CCN(Cc3cc(F)ccc3O)CC2)C1=O | 1400 |  |
| CCN1C(=O)N(CCC(C)C)C2(CCN(Cc3ccc(OC)cc3OC)CC2)C1=O | 7600 |  |
| CCN1C(=O)N(CCC(C)C)C2(CCN(Cc3ccccc3O)CC2)C1=O | 1100 |  |
| CCN1C(=O)N(CC)C2(CCN(Cc3cc(Cl)ccc3O)CC2)C1=O | 6700 |  |
| CCN1C(=O)N(Cc2ccc(C#N)cc2)C2(CCN(Cc3cc(Cl)ccc3O)CC2)C1=O | 1500 |  |
| CCN1C(=O)N(CCC(C)C)C2(CCN(Cc3c(O)cccc3Cl)CC2)C1=O | 410 |  |
| CCN1C(=O)N(CCC(C)C)C2(CCN(Cc3cc(Cl)ccc3O)CC2)C1=O | 220 | IC50 [2]: 37 µM; selectivity ratio [3]: > 100; inhibition [4]: inactive; inhibition [5]: inactive; inhibition [6]: inactive; inhibition [7]: inactive; inhibition [8]: inactive; IC50 [9]: 220 nM; t1/2 [10]: 4 min; t1/2 [11]: 3 min; t1/2 [12]: 9 min; half-life [13]: 16.8 min; Vd [14]: 3.7 L/kg; F [15]: 10% |
| CCN1C(=O)N(CCC(C)C)C2(CCN(Cc3cc(Cl)c(Cl)cc3O)CC2)C1=O | 90 | IC50 [2]: > 50 µM; selectivity ratio [3]: > 500; inhibition [4]: inactive; inhibition [5]: inactive; inhibition [6]: inactive; inhibition [7]: inactive; inhibition [8]: inactive |
| CCN1C(=O)N(CCC(C)C)C2(CCN(Cc3ccccn3)CC2)C1=O | > 10000 |  |
| CCN1C(=O)N(CCC(C)C)C2(CCN(Cc3cc(Cl)cc(Cl)c3O)CC2)C1=O | 460 |  |
| CCN1C(=O)N(CCC(C)C)C2(CCN(Cc3cccc(Cl)c3O)CC2)C1=O | 1100 |  |
| CCN1C(=O)N(CCC(C)C)C2(CCN(Cc3cc(Cl)cnc3N)CC2)C1=O | > 10000 |  |
| CCN1C(=O)N(CCC(C)C)C2(CCN(Cc3cc(C)ccc3O)CC2)C1=O | 880 |  |
| CCN1C(=O)N(CCc2ccccc2)C2(CCN(Cc3cc(Cl)ccc3O)CC2)C1=O | 290 |  |
| CCN1C(=O)N(C2CCCC2)C2(CCN(Cc3cc(Cl)ccc3O)CC2)C1=O | 430 |  |
